Only some compounds are listed: those with a hit (about 6.7% of all), similar ones and a draw of the others.
NR3A LBD binder = modulators (binders) of human NR3A ligand-binding domain. NR3A LBD differential scanning fluorimetry, Tm shift; 0% = protein alone, 100% = glycine-bound protein. Tm shift relative to glycine control, % at 25 µM. actives 2.5% (n = 340,000). AID 1259313;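 active = melting temperature shift of at least 10% of the positive control shift, at one fixed dose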
Beta apoptosis = blocks beta cell apoptosis; INS-1E cytokine-induced death, ATP luminescence, 48 h; percent of positive-control rescue, neutral wells zero; actives 0.8% (n = 300,000); protection from apoptosis, % (test concentration not listed); AID 435005;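 active = Every replicate reaches about 75%, or at least half do and their mean reaches it too, limit read from the data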;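 also: 0% = cytokine-treated negative control wells and 100% = positive control rescue; higher means more ATP so stronger rescue from cytokine killing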
PREPL inhibitor = inhibitors of human prolyl oligopeptidase-like enzyme PREPL. Q4J6C6. inhibition, % at 5.96 µM. actives 0.68% (n = 320,000). recombinant PREPL, fluorescence polarization activity-based probe; in the data active = inhibition above about 43%;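 also: 0% = enzyme with DMSO and 100% = wells lacking enzyme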
Target sequence (Q4J6C6 whole entry, looked up): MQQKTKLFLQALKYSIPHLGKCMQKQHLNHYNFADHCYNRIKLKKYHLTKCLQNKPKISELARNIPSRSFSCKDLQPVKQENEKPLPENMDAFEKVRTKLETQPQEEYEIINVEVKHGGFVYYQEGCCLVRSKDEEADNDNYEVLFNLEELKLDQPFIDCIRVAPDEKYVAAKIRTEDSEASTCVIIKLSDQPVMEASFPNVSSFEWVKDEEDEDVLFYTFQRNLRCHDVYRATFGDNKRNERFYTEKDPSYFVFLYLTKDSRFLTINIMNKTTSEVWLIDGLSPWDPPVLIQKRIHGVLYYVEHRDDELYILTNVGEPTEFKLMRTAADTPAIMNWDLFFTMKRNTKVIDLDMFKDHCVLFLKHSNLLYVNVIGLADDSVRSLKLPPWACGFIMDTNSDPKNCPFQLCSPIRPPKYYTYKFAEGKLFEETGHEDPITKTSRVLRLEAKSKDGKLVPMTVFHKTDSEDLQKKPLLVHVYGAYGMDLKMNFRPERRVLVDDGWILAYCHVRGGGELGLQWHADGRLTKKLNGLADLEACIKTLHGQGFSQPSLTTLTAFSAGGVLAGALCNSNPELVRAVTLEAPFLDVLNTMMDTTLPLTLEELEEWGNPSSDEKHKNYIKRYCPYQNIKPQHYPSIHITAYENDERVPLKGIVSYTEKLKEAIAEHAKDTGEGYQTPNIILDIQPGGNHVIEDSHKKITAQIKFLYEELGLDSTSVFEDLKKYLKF
T cruzi repl = T. cruzi replication inhibition. inhibition, % (no concentration beside the values). T. cruzi beta-gal in NIH3T3, luminescence, 90 h. actives 1.4% (n = 300,000). AID 1885;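 active = mean inhibition across valid replicates above about 55%, limit read from the data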;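 also: signal also drops with host cell toxicity which is not excluded here; 0% = plate median of DMSO wells and 100% = zero luminescence signal; higher percent means less beta-gal luminescence so fewer parasites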
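Material: NIH/3T3 host cells with β-galactosidase reporter T. cruzi; Input: 5,000 host fibroblasts per well; Medium: DMEM, 2% fetal bovine serum; Compound: 50 nL DMSO compound solution per well; Schedule: 3 h host attachment, then at least 90 h co-culture; Detection: luminescent β-galactosidase signal after 60 min lysis.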
CSC inhib = blocks cancer stem cells | cancer stem cell-like cells viability, luminescence | AID 2717 | inhibition, % at 7.5 µM | actives 1.1% (n = 300,000); in the data active = inhibition above about 75%; tested in HMLE shEcad cells
CHOP inh = blocks CHOP induction under ER stress; inhibition, % at 10 µM; AID 2732; CHO-K1 CHOP-promoter luciferase, tunicamycin-induced, 15-18 h; actives 3.8% (n = 220,000);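 active = compounds that reduced the stress-induced luciferase reporter signal by more than about 70% of percent inhibition, limit read from the data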;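 also: 0% = tunicamycin plus vehicle and 100% = wells without tunicamycin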
The depositor's hits bear a star; nt = no result given.

SMILES | NR3A LBD binder | Beta apoptosis | PREPL inhibitor | T cruzi repl | CSC inhib | CHOP inh
CCC(C)(C)c1ccc(OCCCC[n+]2ccccc2)c(C(C)(C)CC)c1 | -5 | 114* | 16 | 58* | 105* | -3
COC(=O)C1=C(N)N(c2ccccc2C(F)(F)F)C2=C(C(=O)CCC2)C1c1ccc2c(c1)OCO2 (centres undefined) | -1 | 1 | -2 | 56* | -11 | 6
CCOc1ccc(C(=O)NC(=S)Nc2ccccc2N2CCC(C)CC2)cc1[N+](=O)[O-] | 1 | 13 | 3 | 55* | 6 | -4
Cc1ccc(-c2nc(Nc3ccc(O)cc3)c3ccccc3n2)cc1 | 34* | -5 | 18 | 42 | 73 | nt
CCCC(C)c1nnc(NC(=O)c2cc(C(=O)OC)cc([N+](=O)[O-])c2)s1 (centres undefined) | -5 | 5 | 4 | 48 | -16 | 51
CCC(CC)NC(=O)c1cc2c(C)nn(Cc3ccccc3Cl)c2s1 | -5 | 5 | -3 | 29 | -14 | 46
O=S(=O)(c1ccc2c(c1)CCN2)N1CCCC1 | 0 | -3 | 4 | nt | nt | nt
COc1ccc(CNC(=O)CN2CCN(S(=O)(=O)c3ccccc3)CC2)cc1 | 5 | -2 | 6 | nt | -14 | nt
CCN=c1scc(-c2ccco2)n1/N=C/c1ccc(O)cc1 | 4 | 2 | 15 | -14 | -3 | 76*
CCOC(=O)c1cc(C)sc1/N=C/C1C(=O)CC(C)(C)CC1=O | -7 | -2 | 3 | -26 | nt | 28
O=C(Nc1cccnc1)c1sc(Nc2ccccc2)nc1-c1ccccc1 | 27* | 4 | 13 | -9 | 7 | -22
N#Cc1c(N2CCN(C(=O)c3ccco3)CC2)nc(-c2ccccc2)c2c1CCCC2 | -1 | 69 | 10 | 61* | 43 | 15
Cc1ccc(C)c(Nc2nc(-c3cccnc3)cs2)c1 | 20* | 0 | 5 | 33 | 13 | nt
COc1ccccc1-c1sc2ccccc2c1-c1ccc(OCCN2CCOCC2)cc1 | 5 | nt | nt | nt | nt | nt
Cc1ccccc1-n1c(C)nnc1SCC(=O)N(C)C1CCS(=O)(=O)C1 (centres undefined) | -1 | -4 | -1 | 4 | nt | 15
CCN(CC)S(=O)(=O)c1ccc(C)c(NC(=O)COC(=O)c2ccc(C)c(S(=O)(=O)N3CCOCC3)c2)c1 | 1 | -1 | 4 | 4 | 0 | -2
Cc1occc1C(=O)N=Nc1c(O)[nH]c2ccc(Br)cc12 | nt | 2 | 7 | 9 | 1 | -66
O=C(Nc1nc(-c2ccccc2)cs1)c1ccc(N2CCOCC2)c([N+](=O)[O-])c1 | -3 | 5 | 11 | 55* | 45 | 79*
CC(C)(C)NC(=O)CSc1nc2ccccc2n1-c1ccccc1 | -4 | -4 | 1 | nt | 1 | 71*
CCCCCc1ccc(OCCCC[n+]2ccc(C)cc2)c(CCCCC)c1 | -4 | 111* | 23 | nt | 17 | 75*
CCOP(=O)(c1ccccc1)C(O)c1ccc(Br)cc1 (centres undefined) | -3 | -1 | -1 | -14 | -14 | 2
COc1cc(C(=O)N2CCCN(C)CC2)cc(OC)c1C | 0 | -14 | 8 | -9 | -5 | nt
O=C(c1cn(-c2ccccc2)nc1-c1ccc(F)cc1)N1CCCCC1 | 2 | 7 | 3 | 19 | 15 | 23
Cc1nn(Cc2ccccc2)c(C)c1NC(=O)c1noc2c1CCc1ccccc1-2 | -1 | -8 | -6 | 17 | 12 | 86*
CC(C)C[C@H](NC(=O)OC(C)(C)C)C(=O)N[C@@H](CO)[C@H](O)[C@@H]1C[C@@H]1C(=O)NC1CC1 | -1 | 4 | 6 | -12 | -8 | nt
SMILES | NR3A LBD binder | Beta apoptosis | PREPL inhibitor | T cruzi repl | CSC inhib | CHOP inh
COc1ccc(-c2nnc3ccc(SCC(=O)Nc4nc5ccc(C)cc5s4)nn23)cc1OC | 14* | nt | 10 | 17 | nt | 33
C=CCOc1ccc(/C=C/C(=O)OCC(=O)NCCC2=CCCCC2)cc1 | 6 | -9 | -1 | 2 | -4 | nt
COc1ccccc1NC(=O)c1ccc2[nH]c(C)c(C)c2c1 | 20* | 5 | 7 | 4 | -4 | nt
O=c1oc2ccccc2c(O)c1/C=C1\C=Nc2ccccc21 | -2 | -7 | 20 | 13 | 12 | -2
NS(=O)(=O)c1ccc(NN=C2CCCCC2)c([N+](=O)[O-])c1 | 11* | -6 | 14 | 3 | -9 | 45
C(=N\Nc1nc2ccccc2s1)/c1ccccn1 | -2 | nt | 23 | 39 | 94* | 101*
CC(=O)N(CN1C(=O)c2ccccc2C1=O)c1ccccc1 | -1 | -1 | 0 | 1 | -8 | 4
CCCN=C(C)c1c(-c2ccccc2)[nH]n(-c2nc3ccccc3s2)c1=O | 1 | 1 | 10 | 33 | -21 | 72*
CCOc1ccc(-c2nnc(NC(=O)c3ccc(OCC(C)C)c(OC)c3)o2)cc1 | -2 | 0 | 2 | 18 | 103* | 91*
CN1CCN(CCCNC(=O)c2ccc(/C=C3\Sc4ccccc4N(Cc4ccccc4F)C3=O)cc2)CC1 | -3 | nt | nt | 69* | nt | -32
O=C(NCCN1CCCCC1)Nc1ccc(Br)cc1 | 2 | 7 | 1 | 2 | 5 | nt
CCCNC(=S)Nc1cc2oc3ccccc3c2cc1OC | 18* | -7 | -10 | -6 | 31 | nt
COc1cc2c(cc1NC(=O)CSc1nccn1C)oc1ccccc12 | -5 | -3 | 7 | 20 | 17 | -3
Oc1cccc2ccc(/C=C/c3ccccc3Br)nc12 | 14* | 39 | 3 | 44 | 97* | nt
O=c1[nH]c(O)c(/C=C2\C=Nc3ccccc32)[nH]1 | 31* | -3 | nt | -20 | 0 | 9
Cc1c(CCOC(=O)C23CC4(C)CC(C)(CC(C)(C4)C2)C3)sc[n+]1CC(=O)c1ccccc1 | -6 | 22 | 25 | 31 | nt | 3
Cc1cccc(/C=N/n2c(COc3ccccc3)n[nH]c2=S)c1 | 0 | 6 | nt | -5 | -13 | nt
COc1ccc(-n2c(=S)[nH]c3cc(C(=O)N4CCN(c5ccccc5)CC4)ccc3c2=O)c(OC)c1 | -3 | nt | 7 | -8 | -17 | nt
CC(NC(=O)CCc1nnc(-c2ccc(-c3ccccc3)cc2)o1)c1nc2ccccc2[nH]1 (centres undefined) | -2 | nt | -8 | -4 | -9 | 65
CCc1ccc(-n2nnnc2SCC(=O)Nc2ccc(NC(C)=O)cc2)cc1 | -3 | nt | 5 | 55* | -2 | nt
Cn1c(=O)c2[nH]c(SCCN3CCCCC3)nc2n(C)c1=S | 15* | nt | nt | nt | nt | nt
COc1ccccc1OCCCCOc1ccccc1C(C)=O | -8 | 100* | 2 | -18 | 8 | 50
O=C(CC1S/C(=N/N=C2CCCCCC2)NC1=O)Nc1ccc(Br)cc1F (centres undefined) | -11 | -4 | 16 | -20 | 5 | nt
